Compound activity as filed in PubChem BioAssay.
PLC-beta3 inh = blocks human PLC-beta3 enzyme activity; Q01970; Purified PLC-beta3, fluorogenic substrate, fluorescence; inhibition, % at 12.2 µM; actives 0.18% (n = 370,000); AID 720704;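 also: 0% = median of compound wells on plate and 100% = full blocker control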
UCH37 DUB inh = inhibitors of human deubiquitinating enzyme UCH37. purified proteasome/UCH37, Ub-AMC cleavage fluorescence. AID 588478. actives 0.33% (n = 330,000). Q9Y5K5. inhibition, % (no concentration beside the values);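 active = mean inhibition over replicate wells above about 20%, limit read from the data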;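 also: 0% = compound-free wells with enzyme and 100% = wells lacking proteasome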
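Material: human UCH37 enzyme supplied as purified proteasome complex. Measure: % inhibition of Ub-AMC cleavage fluorescence. Medium: pH 7.4 Tris-HCl (50 mM) with ovalbumin, ATP-MgCl2, DTT. Times: 30 min preincubation with enzyme, 25 min cleavage at room temperature. Detection: AMC fluorescence intensity at 355/460 nm.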
Rpn11 inh = inhibitors of human proteasome Rpn11; O00487; human 26S proteasome, Ub4-pepOG fluorescence polarization; 20S core pre-blocked with epoxomicin; inhibition, % at 20 µM; actives 0.59% (n = 360,000); AID 588493;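 active = inhibition at 20 µM, scaled to each plate's controls, above about 33%, limit read from the data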
PLC-gamma1 inh = inhibitors of human phospholipase C gamma1; actives 0.84% (n = 370,000); purified PLC-gamma1, fluorogenic substrate, fluorescence; P19174; AID 720700; inhibition, % at 12.2 µM; in the data active = inhibition above about 9.5%
PLCgamma1 ctr = PLC-gamma1 inhibition, counter-screen for PLC-beta3 hits. shares compounds with PLC-gamma1 inh. purified PLC-gamma1, fluorogenic substrate, fluorescence. inhibition, % at 12.3 µM. actives 3.1% (n = 3,300). AID 743258; in the data active = inhibition above about 9.5%
PLCb3 confirm = human PLC-beta3 inhibition, confirmation | purified PLC-beta3, fluorogenic substrate fluorescence | AID 743261 | shares compounds with PLC-gamma1 inh | actives 1% (n = 3,300) | inhibition, % at 12.3 µM
* = called active by the depositor. Sampled rows, rich in hits. Any-hit rate of the full collection: about 1.7%. Rule as the data show it, unless noted: active = inhibition above about 11%; inactive = the rest.

Results for CCN(CC)S(=O)(=O)c1cccc(-c2nnc(SC(C)C(N)=O)n2CCc2ccccc2)c1 (stereo not drawn) ?
PLC-beta3 inh: 2; UCH37 DUB inh: 3; Rpn11 inh: 3; PLC-gamma1 inh: 7

What do the screens show for `NC(=O)NN=Cc1cccc(C(F)(F)F)c1`?
UCH37 DUB inh: 2

Results for COc1cccc(N2CCN(C(=O)Cn3c(=O)oc4ccccc43)CC2)c1 ?
PLC-beta3 inh: -2; UCH37 DUB inh: 1; Rpn11 inh: -1; PLC-gamma1 inh: 9.8*; PLCgamma1 ctr: -3; PLCb3 confirm: -6

Results for O=c1[nH]n(-c2ccc(Cl)cc2)c(=O)c(Cl)c1Cl ?
PLC-beta3 inh: 3; UCH37 DUB inh: 6; Rpn11 inh: 9; PLC-gamma1 inh: 9.8*; PLCgamma1 ctr: -8; PLCb3 confirm: -7

What do the screens show for `O=C(Cn1cnc2sc(-c3ccccc3)cc2c1=O)NCc1ccccc1`?
PLC-beta3 inh: 4; UCH37 DUB inh: -3; Rpn11 inh: -2; PLC-gamma1 inh: 9.5*; PLCgamma1 ctr: -37; PLCb3 confirm: -84

How did Cc1ccc(C(=O)NN=Cc2cc(C)n(-c3ccc(Br)cc3)c2C)cc1[N+](=O)[O-] do in these assays?
UCH37 DUB inh: 0

Results for O=C(NN=Cc1cccc2ccccc12)c1cccc(F)c1 ?
UCH37 DUB inh: 0

What do the screens show for `CC(=NNc1nc(N2CCCCCC2)nc(N2CCCCCC2)n1)c1ccccc1`?
UCH37 DUB inh: 0

What do the screens show for `O=C(Nc1ccc(F)cc1)Nc1ccccc1F`?
PLC-beta3 inh: 3; UCH37 DUB inh: 1; Rpn11 inh: -2; PLC-gamma1 inh: 3

What do the screens show for `Cc1cccc(OCC(=O)ON=C(N)c2ccccn2)c1`?
UCH37 DUB inh: 0

What do the screens show for `Cc1cc(NC(=O)CCCC(=O)O)nc(C)n1`?
PLC-beta3 inh: 5; UCH37 DUB inh: 2; Rpn11 inh: -8; PLC-gamma1 inh: 10*; PLCgamma1 ctr: -2; PLCb3 confirm: -1

What do the screens show for `FC(F)(F)c1cc(CO[C@@H]2CCCN[C@@H]2c2ccccc2)cc(C(F)(F)F)c1`?
PLC-beta3 inh: 9; UCH37 DUB inh: 4; Rpn11 inh: -8; PLC-gamma1 inh: 10*; PLCgamma1 ctr: -10; PLCb3 confirm: -2

Results for CN(CC(=O)Nc1cccc(F)c1)C(=O)CCCc1cccs1 ?
PLC-beta3 inh: 10; UCH37 DUB inh: 3; Rpn11 inh: 6; PLC-gamma1 inh: 13*; PLCgamma1 ctr: -1; PLCb3 confirm: 0

Results for CC(=NNC(=O)c1cc(C)nc2ccccc12)c1cccc(Cl)c1 ?
UCH37 DUB inh: 2

Results for O=C(NNC(=O)c1csc(-c2ccccc2)n1)c1ccccc1 ?
PLC-beta3 inh: 11*; Rpn11 inh: 6; PLC-gamma1 inh: 4; PLCgamma1 ctr: -10; PLCb3 confirm: -5

Results for CC1=C(c2ccccc2)C(O)(c2ccccc2)C(C)C1=O (stereo not drawn) ?
PLC-beta3 inh: 5; UCH37 DUB inh: 3; Rpn11 inh: -4; PLC-gamma1 inh: 14*; PLCgamma1 ctr: -2; PLCb3 confirm: -2

What do the screens show for `CC(C(=O)c1ccc(-c2ccccc2)cc1)[n+]1cccc(NC(=O)c2ccccc2)c1` (stereo not drawn)?
PLC-beta3 inh: 2; Rpn11 inh: -5; PLC-gamma1 inh: 9.7*; PLCgamma1 ctr: 1; PLCb3 confirm: 0

What do the screens show for `CCNC(=O)C1(C)CCN(C(=O)c2ccc(OC)c(OC)c2)C1` (stereo not drawn)?
PLC-beta3 inh: 7; Rpn11 inh: -1; PLC-gamma1 inh: 9.7*; PLCgamma1 ctr: -8; PLCb3 confirm: -1

What do the screens show for `O=C(O)c1ccc(N2CCCCCC2)c(N2C(=O)c3ccccc3C2=O)c1`?
PLC-beta3 inh: 6; UCH37 DUB inh: 0; Rpn11 inh: -2; PLC-gamma1 inh: 14*; PLCgamma1 ctr: -6; PLCb3 confirm: -5

What do the screens show for `O=S(=O)(CS(=O)(=O)c1ccc(Br)cc1)c1ccc(Br)cc1`?
PLC-beta3 inh: 0; PLC-gamma1 inh: 27*; PLCgamma1 ctr: 21*; PLCb3 confirm: 1

What do the screens show for `CC1=CC(=O)C(C(C)C)=C/C1=N/OC(=O)c1cccc([N+](=O)[O-])c1`?
PLC-beta3 inh: -1; Rpn11 inh: -4; PLC-gamma1 inh: 0

What do the screens show for `Cc1ccc2c(CN3CC(C)CC(C)C3)cc(=O)oc2c1C` (stereo not drawn)?
PLC-beta3 inh: 5; UCH37 DUB inh: 1; Rpn11 inh: -7; PLC-gamma1 inh: 11*; PLCgamma1 ctr: -8; PLCb3 confirm: -7

Results for CC(C)(C)NC(=S)NN=Cc1cc(Br)c(O)c(Br)c1 ?
UCH37 DUB inh: -34

How did O=C(CCN1C(=O)/C(=C/c2ccccc2)SC1=S)NNC(=O)c1ccncc1 do in these assays?
PLC-beta3 inh: -1; UCH37 DUB inh: 4; Rpn11 inh: -5; PLC-gamma1 inh: 0

How did Clc1nc(Cl)nc(N(c2ccccc2)c2ccccc2)n1 do in these assays?
PLC-beta3 inh: 6; UCH37 DUB inh: 2; Rpn11 inh: -11; PLC-gamma1 inh: 9.6*; PLCgamma1 ctr: -5; PLCb3 confirm: 0

Results for Nc1ncnc2c1ncn2[C@@H]1O[C@H](COP(=O)(O)O)[C@@H](O)[C@H]1O ?
PLC-beta3 inh: -1; UCH37 DUB inh: 0; Rpn11 inh: 6; PLC-gamma1 inh: 39*; PLCgamma1 ctr: 48*; PLCb3 confirm: -1

What do the screens show for `CCOC(=O)C1CCN(C2=NC(=O)/C(=C/c3ccc(Cl)cc3)S2)CC1`?
PLC-beta3 inh: -9; UCH37 DUB inh: 2; Rpn11 inh: 2; PLC-gamma1 inh: 2

Results for C=CCn1cnc2c(c1=O)c1nc3ccccc3nc1n2/N=C/c1cc(OC)c(OC)c(OC)c1 ?
PLC-beta3 inh: -5; Rpn11 inh: 1; PLC-gamma1 inh: -3

How did CCn1c(SCC(N)=O)nnc1-c1ccc2c(c1)OCO2 do in these assays?
PLC-beta3 inh: 2; UCH37 DUB inh: -2; Rpn11 inh: -3; PLC-gamma1 inh: 2

Results for CCc1nnc(NN=Cc2ccccc2F)n1N ?
UCH37 DUB inh: 4

Results for Cc1ccc(S(=O)(=O)NN=Cc2ccc(OS(=O)(=O)c3ccc(C)c([N+](=O)[O-])c3)cc2)cc1 ?
UCH37 DUB inh: 6

How did Cc1ccc([N+](=O)[O-])cc1CN1CCN(c2ncc(Cc3ccccc3)cn2)CC1 do in these assays?
PLC-beta3 inh: 14*; PLC-gamma1 inh: 3; PLCgamma1 ctr: -2; PLCb3 confirm: -3

Results for O=C(NCc1cccs1)c1csc2c1CCCCC2 ?
PLC-beta3 inh: -2; UCH37 DUB inh: 2; Rpn11 inh: -4; PLC-gamma1 inh: -1
